Converted amounts (≈) assume the structure as drawn.
Legend:
S. aureus (ATCC 25923) = assay: Agar diffusion method, zone of inhibition; assay type: cell-based, Staphylococcus aureus; details: for Diameter of zone inhibition: S. aureus (ATCC 25923), average of triplicate
In short: (§1)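 Bacterial strains were tested by agar diffusion on nutrient agar (peptone 5 and meat extract 3 g L⁻¹ in distilled water, pH 7.0, 2% agar, autoclaved 121 °C for 20 min). Each test compound (1 mg) was dissolved in 1 mL DMSO and made up to 10 mL with sterile water (100 μg mL⁻¹ stock). The solution was placed in the agar, and inhibition zones were measured after 24 h incubation. Values are the mean of triplicate readings.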

S. pyogenes (ATCC 19615) = assay: Agar diffusion method, zone of inhibition; assay type: cell-based, Streptococcus pyogenes; details: for Diameter of zone inhibition: S. pyogenes (ATCC 19615), average of triplicate
[1] = test system: P. phaseolicola (GSPB 2828); assay: Agar diffusion method, zone of inhibition; assay type: cell-based, Pseudomonas phaseolicola; details: Pseudomonas, 24 h, read-out: Diameter of zone inhibition
In short: as §1

P. fluorescens (S 97) = assay: Agar diffusion method, zone of inhibition; assay type: cell-based, Pseudomonas fluorescens
In short: as §1

C. albicans = assay: Agar diffusion method, zone of inhibition; assay type: cell-based, Candida albicans; details: for Diameter of zone inhibition: C. albicans, average of triplicate
In short: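 For agar diffusion against C. albicans, each test compound (1 mg) was dissolved in 1 mL DMSO and diluted to 10 mL with sterile water (100 μg mL⁻¹ stock). The solution was placed in the agar, and the inhibition zone diameter was read after 24 h. Values are the average of triplicate readings.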

[2] = test system: K. pneumoniae (MDR clinical isolate); assay: Zone of inhibition against MDR clinical isolate; assay type: cell-based; details: for Diameter of zone inhibition: MDR K. pneumoniae clinical isolate, 15 μg mL^−1
[3] = test system: MRSA1 (methicillin resistant S. aureus); assay: Zone of inhibition against MDR clinical isolate; assay type: cell-based; details: for Diameter of zone inhibition: MRSA1 clinical isolate, 15 μg mL^−1
[4] = test system: MRSA1 (methicillin resistant S. aureus); assay: Minimal inhibitory concentration; assay type: cell-based
In short: (§2)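 Broth microdilution against MDR clinical isolates: 80 μl Mueller–Hinton broth plus 20 μl tween 80 received 100 μl test compound, then two-fold serial dilution. Each well was inoculated with 100 μl of 0.5 McFarland suspension ([…]) and incubated covered at 35 ± 2 °C for 24 h. MIC is the lowest concentration inhibiting growth.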

[5] = test system: MRSA1 (methicillin resistant S. aureus); assay: Minimum bactericidal concentration; assay type: cell-based; details: MRSA; >4 = bacteriostatic
Gram-positive bacteria = assay: Agar diffusion method; assay type: cell-based, S. aureus (ATCC 25923) and S. pyogenes (ATCC 19615); details: summary of Table 1
In short: as §1

[6] = test system: K. pneumoniae (MDR clinical isolate); assay: Minimal inhibitory concentration; assay type: cell-based
In short: as §2

VERO cells = assay: In vitro cytotoxicity, MTT assay; assay type: cell-based, African Green Monkey; details: normal VERO cells, 72 h, Table 4
Gram-negative bacteria = assay: Agar diffusion method; assay type: cell-based, P. phaseolicola (GSPB 2828) and P. fluorescens (S 97); details: summary of Table 1
In short: as §1

[7] = test system: K. pneumoniae (MDR clinical isolate); assay: Minimum bactericidal concentration; assay type: cell-based; details: >4 = bacteriostatic
[8] = Pseudomonas fluorescens, 24 h, read-out: Diameter of zone inhibition
[9] = Candida albicans, 24 h, read-out: Diameter of zone inhibition
[10] = MDR K. pneumoniae clinical isolate, Table 2

Molecule: CC1(c2ccccc2O)Nn2c(nc(-c3ccc(Cl)cc3)c(C#N)c2=O)N1C(Cc1c[nH]c2ccccc12)C(=O)O (stereo not drawn) [Compound 9d, 2-(5-(4-Chlorophenyl)-6-cyano-2-(2-hydroxyphenyl)-2-methyl-7-oxo-1,2-dihydro-[1,2,4]triazolo[1,5-a]pyrimidin-3(7H)-yl)-3-(1H-indol-3-yl)propanoic acid]
- zone of inhibition at 10 µg/mL (S. aureus (ATCC 25923); Staphylococcus aureus, ATCC25923, 24 h, read-out: Diameter of zone inhibition): 20 mm
- zone of inhibition at 10 µg/mL (S. pyogenes (ATCC 19615); Streptococcus pyogenes, ATCC19615, 24 h, read-out: Diameter of zone inhibition): 19 mm
- zone of inhibition at 10 µg/mL [1]: 10 mm
- zone of inhibition at 10 µg/mL (P. fluorescens (S 97); [8]): 12 mm
- zone of inhibition at 15 µg/mL (P. fluorescens (S 97); [8]): 23 mm
- zone of inhibition at 10 µg/mL (C. albicans; [9]): 7 mm
- zone of inhibition at 15 µg/mL (C. albicans; [9]): 8 mm
- zone of inhibition at 15 µg/mL ([2]; Klebsiella pneumoniae, read-out: Diameter of zone inhibition): 11 mm
- zone of inhibition at 15 µg/mL ([3]; Staphylococcus aureus, read-out: Diameter of zone inhibition): 29 mm
- Activity against methicillin resistant S. aureus ([4]; MDR clinical isolate, Table 2): remarkable activity
- MIC ([4]; MRSA1, Table 3): 12.5 µg/mL (≈ 22 µM)
- SI (selectivity index, CC50/MIC) ([4]; MRSA1 vs VERO cells): 40
- MIC ([4]; Staphylococcus aureus): 12.5 µg/mL (≈ 22 µM)
- MIC index (MBC/MIC) [5]: > 4
- Activity against Gram-positive bacteria (Gram-positive bacteria): active

Molecule: 2-(5-(4-Chlorophenyl)-6-cyano-2-(2-hydroxyphenyl)-7-imino-2-methyl-1,2-dihydro-[1,2,4]triazolo[1,5-a]pyrimidin-3(7H)-yl)propanoic acid [Compound 8b]
- Diameter of zone inhibition (S. aureus (ATCC 25923); 10 μg mL^−1, 24 h): 12 mm
- Diameter of zone inhibition (S. aureus (ATCC 25923); 15 μg mL^−1, 24 h): 22 mm
- Diameter of zone inhibition (S. pyogenes (ATCC 19615); 15 μg mL^−1, 24 h): 26 mm
- Diameter of zone inhibition (C. albicans; 10 μg mL^−1, 24 h): 8 mm
- Diameter of zone inhibition (C. albicans; 15 μg mL^−1, 24 h): 10 mm
- Diameter of zone inhibition [2]: 27 mm
- Diameter of zone inhibition [3]: 8 mm
- MIC ([6]; K. pneumoniae, Table 4): 25 µg/mL
- MIC [6, 10]: 25 µg/mL
- CC50 (VERO cells): 125 µg/mL
- Activity against Gram-negative bacteria (Gram-negative bacteria): active

Molecule: 2-(5-(4-Chlorophenyl)-6-cyano-2-(2-hydroxyphenyl)-7-imino-1,2-dihydro-[1,2,4]triazolo[1,5-a]pyrimidin-3(7H)-yl)propanoic acid [Compound 8a]
- Diameter of zone inhibition (S. aureus (ATCC 25923); 10 μg mL^−1, 24 h): 13 mm
- Diameter of zone inhibition (S. aureus (ATCC 25923); 15 μg mL^−1, 24 h): 20 mm
- Diameter of zone inhibition (S. pyogenes (ATCC 19615); 10 μg mL^−1, 24 h): 12 mm
- Diameter of zone inhibition (P. fluorescens (S 97); P. fluorescens (S 97), 15 μg mL^−1, 24 h, average of triplicate): 29 mm
- Diameter of zone inhibition (C. albicans; 10 μg mL^−1, 24 h): 10 mm
- Diameter of zone inhibition (C. albicans; 15 μg mL^−1, 24 h): 13 mm
- Diameter of zone inhibition [2]: 28 mm
- Diameter of zone inhibition [3]: 6 mm
- MIC ([6]; K. pneumoniae, Table 3): 12.5 µg/mL
- MIC [6, 10]: 12.5 µg/mL
- MIC index (MBC/MIC) [7]: > 4
- CC50 (VERO cells): 125 µg/mL
- Activity against Gram-negative bacteria (Gram-negative bacteria): active
